Usually MIC stands for the lowest concentration that inhibits growth of the organism. High values mean a need for much substance, low ones inhibition by little substance.

Format in all cases: functional
For test [1], the system named is Mycobacterium tuberculosis. In words: Antimycobacterial activity against extensively drug resistant Mycobacterium tuberculosis Praha 131 after 14 days by micromethod. The settings on record: Praha 131, 336 h. The gist of the method: (§1)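 MIC micromethod in Šula's semisynthetic medium at 37 °C, read after 14 and 21 days. Compounds added as DMSO solutions at 500 down to 0.5 µM (twofold-type series: 500, 250, 125, 62.5, 32, 16, 8, 4, 2, 1, 0.5 µM). Isoniazid standard given in sterile water.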

Test [2] deals with Mycobacterium tuberculosis. In words: Antimycobacterial activity against multidrug resistant Mycobacterium tuberculosis 234/2005 after 14 days by micromethod. The settings on record: 234/2005, 336 h. The gist of the method: (§2)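 Multidrug-resistant M. tuberculosis strains, each inoculated at 10^-3 dilution; 234/2005 is resistant to INH, RIF, rifabutin, streptomycin, ethambutol and ofloxacin. MIC determined by micromethod in Šula's semisynthetic medium at 37 °C after 14 and 21 days. Compounds added from DMSO at 0.5–500 µM.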

Test [3] concerns Mycobacterium tuberculosis. Description: Antimycobacterial activity against multidrug resistant Mycobacterium tuberculosis 234/2005 after 21 days by micromethod. The settings on record: 234/2005, 504 h. In short, it runs like this:
as §2

Test [4] has as its system Mycobacterium tuberculosis. Description: Antimycobacterial activity against multidrug resistant Mycobacterium tuberculosis 9449/2007 after 14 days by micromethod. The settings on record: 9449/2007, 336 h. In short, it runs like this:
as §2

Test [5] relates to Mycobacterium tuberculosis. In words: Antimycobacterial activity against multidrug resistant Mycobacterium tuberculosis 9449/2007 after 21 days by micromethod. The settings on record: 9449/2007, 504 h. In short, it runs like this: as §2
The subject of test [6] is Mycobacterium tuberculosis. Description: Antimycobacterial activity against multidrug resistant Mycobacterium tuberculosis 242/2015 after 14 days by micromethod. The settings on record: 242/2015, 336 h. In short, it runs like this:
as §2

Test [7] has as its system Mycobacterium tuberculosis. Description: Antimycobacterial activity against multidrug resistant Mycobacterium tuberculosis Praha 1 after 14 days by micromethod. The settings on record: Praha 1, 336 h. In short, it runs like this:
as §2

Test [8] relates to Mycobacterium tuberculosis. In words: Antimycobacterial activity against multidrug resistant Mycobacterium tuberculosis 242/2015 after 21 days by micromethod. The settings on record: 242/2015, 504 h. The gist of the method:
as §2

The subject of test [9] is Mycobacterium tuberculosis. In words: Antimycobacterial activity against multidrug resistant Mycobacterium tuberculosis Praha 1 after 21 days by micromethod. The settings on record: Praha 1, 504 h. The gist of the method: as §2
In test [10] the test system is Mycobacterium tuberculosis. Description: Antimycobacterial activity against multidrug resistant Mycobacterium tuberculosis Praha 4 after 14 days by micromethod. The settings on record: Praha 4, 336 h. The gist of the method:
as §2

The subject of test [11] is Mycobacterium tuberculosis. Description: Antimycobacterial activity against multidrug resistant Mycobacterium tuberculosis Praha 4 after 21 days by micromethod. The settings on record: Praha 4, 504 h. The gist of the method: as §2
Test [12] concerns Mycobacterium tuberculosis. Description: Antimycobacterial activity against extensively drug resistant Mycobacterium tuberculosis Praha 131 after 21 days by micromethod. The settings on record: Praha 131, 504 h. The gist of the method:
as §1

In brackets after ≈: the same amount, converted by molar mass.

On to `O=C(Nc1ccc(C(F)(F)F)cc1)c1cc(Cl)c(Br)cc1O`, for which the MIC in test [1], in test [2], in test [3], in test [4], in test [5] and in test [6] was 2 µM (≈ 0.789 µg/mL) throughout. Also, the MIC in [7] is 2 µM (≈ 0.789 µg/mL); in test [8] it was 2 µM (≈ 0.789 µg/mL); in test [9] it was 2 µM (≈ 0.789 µg/mL); in test [10], 2 µM (≈ 0.789 µg/mL); in [11], 4 µM (≈ 1.58 µg/mL); in test [12], 2 µM (≈ 0.789 µg/mL).

On to `O=C(Nc1ccc(C(F)(F)F)cc1)c1ccc(Br)cc1O`, for which the MIC was found to be 1 µM (≈ 0.36 µg/mL) in test [1]; 1 µM (≈ 0.36 µg/mL) in test [2]; 2 µM (≈ 0.72 µg/mL) in test [3]; 1 µM (≈ 0.36 µg/mL) in test [4]; 1 µM (≈ 0.36 µg/mL) in test [5]; 1 µM (≈ 0.36 µg/mL) in [6]. Further, the minimal inhibitory concentration (MIC) in test [7] was 1 µM (≈ 0.36 µg/mL); in test [8] it was 1 µM (≈ 0.36 µg/mL); in test [9], 1 µM (≈ 0.36 µg/mL); in [10], 1 µM (≈ 0.36 µg/mL); in test [11] it was 2 µM (≈ 0.72 µg/mL); in test [12], 1 µM (≈ 0.36 µg/mL).

Take `O=C(Nc1ccc(C(F)(F)F)cc1)c1cc(Br)ccc1O`: the minimal inhibitory concentration (MIC) was found to be 2 µM (≈ 0.72 µg/mL) in [1]; 2 µM (≈ 0.72 µg/mL) in test [2]; 4 µM (≈ 1.44 µg/mL) in [3]; 2 µM (≈ 0.72 µg/mL) in [4]; 1 µM (≈ 0.36 µg/mL) in test [5]; 1 µM (≈ 0.36 µg/mL) in test [6]. The minimal inhibitory concentration (MIC) in [7] is 1 µM (≈ 0.36 µg/mL); in test [8], 2 µM (≈ 0.72 µg/mL); in test [9], 1 µM (≈ 0.36 µg/mL); in test [10] it was 2 µM (≈ 0.72 µg/mL); in test [11], 4 µM (≈ 1.44 µg/mL); in test [12], 4 µM (≈ 1.44 µg/mL).

Consider `O=C(Nc1ccc(C(F)(F)F)cc1)c1cc(Br)c(Cl)cc1O`, for which the MIC in test [1], in test [2], in [3], in [4], in test [5] and in test [6] was 2 µM (≈ 0.789 µg/mL) each time. The MIC in [7], in test [8], in [9], in test [10], in [11] and in test [12] was 2 µM (≈ 0.789 µg/mL) each time.

In the case of `O=C(Nc1ccc(C(F)(F)F)cc1)c1cc(Cl)ccc1O`, the minimum inhibitory concentration (MIC) in [1], in test [2], in test [3], in test [4], in [5] and in test [6] was 0.5 µM (≈ 0.158 µg/mL) throughout. Besides, the MIC in test [7], in test [8], in test [9], in test [10], in test [11] and in [12] was 0.5 µM (≈ 0.158 µg/mL) each time.

For the molecule `O=C(Nc1ccc(C(F)(F)F)cc1)c1cc(Br)c(Br)cc1O`, the MIC stood at 2 µM (≈ 0.878 µg/mL) in [1]; 2 µM (≈ 0.878 µg/mL) in [2]; 2 µM (≈ 0.878 µg/mL) in test [3]; 2 µM (≈ 0.878 µg/mL) in [4]; 1 µM (≈ 0.439 µg/mL) in test [5]; 1 µM (≈ 0.439 µg/mL) in test [6]. The minimum inhibitory concentration (MIC) in test [7] worked out at 1 µM (≈ 0.439 µg/mL); in test [8] it was 2 µM (≈ 0.878 µg/mL); in test [9], 1 µM (≈ 0.439 µg/mL); in test [10], 2 µM (≈ 0.878 µg/mL); in [11], 2 µM (≈ 0.878 µg/mL); in test [12], 2 µM (≈ 0.878 µg/mL).

As for `O=C(Nc1ccc(C(F)(F)F)cc1)c1cc(Cl)c(Cl)cc1O`, the minimum inhibitory concentration (MIC) in test [1] worked out at 1 µM (≈ 0.35 µg/mL); in [2], 1 µM (≈ 0.35 µg/mL); in test [3] it was 2 µM (≈ 0.7 µg/mL); in test [4], 2 µM (≈ 0.7 µg/mL); in test [5], 1 µM (≈ 0.35 µg/mL); in test [6], 1 µM (≈ 0.35 µg/mL). Moreover, the MIC in test [7] is 1 µM (≈ 0.35 µg/mL); in test [8], 1 µM (≈ 0.35 µg/mL); in [9], 1 µM (≈ 0.35 µg/mL); in [10] it was 1 µM (≈ 0.35 µg/mL); in test [11] it was 2 µM (≈ 0.7 µg/mL); in test [12], 2 µM (≈ 0.7 µg/mL).

With `O=C(Nc1ccc(C(F)(F)F)cc1)c1ccc(Cl)cc1O`, the MIC amounted to 2 µM (≈ 0.631 µg/mL) in [1]; 2 µM (≈ 0.631 µg/mL) in [2]; 2 µM (≈ 0.631 µg/mL) in [3]; 2 µM (≈ 0.631 µg/mL) in test [4]; 1 µM (≈ 0.316 µg/mL) in [5]; 1 µM (≈ 0.316 µg/mL) in test [6]. The MIC in test [7] was found to be 1 µM (≈ 0.316 µg/mL); in test [8] it was 1 µM (≈ 0.316 µg/mL); in [9], 1 µM (≈ 0.316 µg/mL); in test [10] it was 1 µM (≈ 0.316 µg/mL); in [11] it was 2 µM (≈ 0.631 µg/mL); in test [12], 2 µM (≈ 0.631 µg/mL).

As for `NNC(=O)c1ccncc1` [ISONIAZID], the MIC came out at 16 µM (≈ 2.19 µg/mL) in test [1]; 16 µM (≈ 2.19 µg/mL) in [2]; 32 µM (≈ 4.39 µg/mL) in [3]; 16 µM (≈ 2.19 µg/mL) in [4]; 16 µM (≈ 2.19 µg/mL) in test [5]; 16 µM (≈ 2.19 µg/mL) in test [6]. Further, the minimum inhibitory concentration (MIC) in [7], in test [8], in [9], in test [10], in test [11] and in [12] was 16 µM (≈ 2.19 µg/mL) in each case.

For the origin of these results see ChEMBL document CHEMBL3877325, “Novel salicylanilides from 4,5-dihalogenated salicylic acids: Synthesis, antimicrobial activity and cytotoxicity” (Bioorg Med Chem, 2017).
